The target in test [1] is T1, Melatonin receptor type 1B (Homo sapiens) (UniProt P49286).
T1 sequence (whole entry): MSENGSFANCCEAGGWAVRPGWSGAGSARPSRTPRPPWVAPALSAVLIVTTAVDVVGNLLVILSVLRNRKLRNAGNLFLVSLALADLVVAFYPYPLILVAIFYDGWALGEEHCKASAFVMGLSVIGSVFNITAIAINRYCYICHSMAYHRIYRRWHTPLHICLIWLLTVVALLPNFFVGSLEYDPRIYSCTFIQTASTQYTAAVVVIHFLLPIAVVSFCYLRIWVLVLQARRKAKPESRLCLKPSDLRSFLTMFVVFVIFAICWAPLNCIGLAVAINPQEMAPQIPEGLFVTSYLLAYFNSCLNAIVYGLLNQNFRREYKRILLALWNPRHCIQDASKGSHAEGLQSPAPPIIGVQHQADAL
The test is described as follows: Agonist activity at human MT2 receptor expressed in CHO cells by [35S]GTPgamma binding assay relative to melatonin. Format: functional, cell-based.

In test [2] the target is T2, Melatonin receptor type 1B (Homo sapiens, UniProt P49286).
T2 sequence (P49286 whole entry): T1 sequence (whole entry)
The test is described as follows: Displacement of 2-[125I]iodomelatonin from human MT2 receptor expressed in CHO cells. It counts as cell-based.

The target in test [3] is T3, Melatonin receptor type 1A (Homo sapiens, UniProt P48039). The test is described as follows: Agonist activity at human MT1 receptor expressed in CHO cells by [35S]GTPgamma binding assay relative to melatonin. Format: functional, cell-based.
For test [4], the target named is T1, Melatonin receptor type 1B (Homo sapiens). In words: Antagonist activity at human MT2 receptor expressed in CHO cells assessed as inhibition of melatonin-induced [35S]GTPgamma binding. Format: functional, cell-based. In a few lines:
(§1)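 Then 0.2 nM [35S]GTPγS added, 1 h at room temperature in HEPES pH 7.4/NaCl/MgCl2/GDP/saponin buffer. Filtration, three ice-cold washes.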

Test [5] addresses T3, Melatonin receptor type 1A. The test is described as follows: Agonist activity at human MT1 receptor expressed in CHO cells by [35S]GTPgamma binding assay. Format: functional, cell-based.
Test [6] addresses T3, Melatonin receptor type 1A. The test is described as follows: Displacement of 2-[125I]iodomelatonin from human MT1 receptor expressed in CHO cells. It counts as cell-based.
The next test is filed under the species Homo sapiens. In words: Selectivity ratio of Ki for human MT1 receptor to Ki for human MT2 receptor. In a few lines: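 Ki values from competition binding on membranes of stably transfected CHO cells (human MT1 or MT2). Ratio is MT1 Ki over MT2 Ki.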
Test [7] addresses T3, Melatonin receptor type 1A. In words: Antagonist activity at human MT1 receptor expressed in CHO cells assessed as inhibition of melatonin-induced [35S]GTPgamma binding. Format: functional, cell-based. In outline:
as §1

Test [8] concerns the target T2, Melatonin receptor type 1B. In words: Agonist activity at human MT2 receptor expressed in CHO cells by [35S]GTPgamma binding assay. It counts as functional, cell-based.

A value given as a limit tells only on which side of the number the result lay.

T3 sequence (P48039 whole entry): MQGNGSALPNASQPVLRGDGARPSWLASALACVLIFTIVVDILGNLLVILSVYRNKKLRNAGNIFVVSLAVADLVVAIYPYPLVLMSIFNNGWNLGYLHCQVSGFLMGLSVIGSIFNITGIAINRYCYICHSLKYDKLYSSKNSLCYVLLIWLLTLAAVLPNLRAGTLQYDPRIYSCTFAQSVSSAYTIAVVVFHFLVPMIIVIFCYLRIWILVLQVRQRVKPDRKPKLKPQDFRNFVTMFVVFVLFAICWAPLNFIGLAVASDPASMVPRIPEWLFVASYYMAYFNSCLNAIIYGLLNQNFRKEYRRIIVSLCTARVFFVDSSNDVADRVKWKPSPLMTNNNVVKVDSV

As for `CC(=O)NCCc1csc2ccc(F)cc12`, the values for the Emax in [1] and in test [3] were 61% and 87%, respectively. Further, the Ki in [2] came out at 4.87 nM; in test [6] it was 24.6 nM. Further, the Kb in test [4] was above 10000 nM; in [7] it was 62.8 nM. Besides, the EC50 came out at 23.8 nM in test [5] and 0.68 nM in test [8]. The Ratio Ki in the test filed under Homo sapiens worked out at 5.
In [1], `O=C(CBr)NCCc1c(Sc2ccc(F)cc2)sc2ccc(F)cc12` came in with an Emax of 47%. Besides, the Ki in test [2] came out at 5.21 nM; in test [6] it was 22.1 nM. Moreover, the EC50 in test [5] was above 10000 nM; in [8], 7.27 nM. Besides, the Ratio Ki in the test filed under Homo sapiens turned out to be 4.2.
`O=C(NCCc1c(Sc2ccc(F)cc2)sc2ccc(F)cc12)C1CCC1`: the inhibition constant (Ki) in [2] is 194 nM; in [6], 915 nM. In addition, in the test filed under Homo sapiens, the Ratio Ki is 4.7.
For `CC(=O)NCCc1c(Sc2ccc(F)cc2)sc2ccc(F)cc12`, the Emax in [1] worked out at 42%; in [3], 33%. Also, the Ki in [2] was found to be 0.87 nM; in [6] it was 57 nM. In addition, the EC50 in test [5] was 202 nM; in test [8] it was 0.64 nM. For the same compound, the Ratio Ki in the test listed under Homo sapiens was found to be 65.5.
Take `O=C(CCCCl)NCCc1c(Sc2ccc(F)cc2)sc2ccc(F)cc12`: the Ki came out at 24.8 nM in test [2] and 2860 nM in test [6]. The Ratio Ki in the test listed under Homo sapiens is 115.
Regarding `C=CC(=O)NCCc1c(Sc2ccc(F)cc2)sc2ccc(F)cc12`, the Ki amounted to 10.7 nM in test [2] and 236 nM in test [6]. Also, in the test listed under Homo sapiens, the Ratio Ki is 22.
For the compound `C=CCC(=O)NCCc1c(Sc2ccc(F)cc2)sc2ccc(F)cc12`, the Emax in test [1] stood at 52.4%; in test [3], 45%. Moreover, the Ki in test [2] amounted to 0.24 nM; in test [6] it was 52.8 nM. In addition, the values for the EC50 in [5] and in test [8] were 188 nM and 2.15 nM, respectively. Moreover, the Ratio Ki in the test filed under Homo sapiens is 220.
On to `CCC(=O)NCCc1c(Sc2ccc(F)cc2)sc2ccc(F)cc12`, for which the Ki in [2] came to 4.4 nM; in test [6], 226 nM. Further, the Imax in [4] was determined as 92%; in test [7], 115%. In addition, the Kb in test [4] stood at 0.67 nM; in [7], 42 nM. Moreover, the EC50 in test [5] and in test [8] was above 10000 nM each time. Moreover, the Ratio Ki in the test filed under Homo sapiens was 51.4.

For orientation: Emax means the greatest response seen or fitted, relative to the assay's reference. One may read the Ki as a measure of affinity in units of concentration, obtained from inhibition or displacement. A low value points to higher affinity. The term Kb denotes the affinity of an antagonist, worked out from how it opposes an agonist. By EC50 is commonly meant the midpoint of the concentration-response curve. Higher therefore signals lower potency in that assay.

The values are drawn from ChEMBL document CHEMBL1777808, “Preparation and pharmacological evaluation of a novel series of 2-(phenylthio)benzo[b]thiophenes as selective MT2 receptor ligands” (Eur J Med Chem, 2011).
